Assays:
[1] = biological target: T1, 17-beta-hydroxysteroid dehydrogenase type 2 (Homo sapiens, UniProt P37059); test: Inhibition of 17beta-HSD2 (unknown origin)
T1 sequence (P37059 whole entry): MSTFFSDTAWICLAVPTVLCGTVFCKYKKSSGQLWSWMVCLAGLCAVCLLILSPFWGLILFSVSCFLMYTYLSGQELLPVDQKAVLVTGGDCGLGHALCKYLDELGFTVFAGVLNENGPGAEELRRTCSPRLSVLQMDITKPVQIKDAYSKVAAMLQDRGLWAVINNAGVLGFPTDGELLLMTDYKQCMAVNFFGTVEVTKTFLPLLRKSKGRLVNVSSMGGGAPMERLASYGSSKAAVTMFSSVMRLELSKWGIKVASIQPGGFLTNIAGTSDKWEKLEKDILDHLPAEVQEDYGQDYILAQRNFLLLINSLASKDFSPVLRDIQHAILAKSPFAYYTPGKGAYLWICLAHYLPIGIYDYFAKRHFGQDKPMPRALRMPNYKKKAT

[2] = biological target: T2, 17-beta-hydroxysteroid dehydrogenase type 1 (Homo sapiens, UniProt P14061); test: Inhibition of human placenta 17beta-HSD1 cytosolic fraction using unlabeled, [2,4,6,7-3H]-estrone as substrate after 10 mins by HPLC analysis in presence of NADH
T2 sequence (P14061 whole entry): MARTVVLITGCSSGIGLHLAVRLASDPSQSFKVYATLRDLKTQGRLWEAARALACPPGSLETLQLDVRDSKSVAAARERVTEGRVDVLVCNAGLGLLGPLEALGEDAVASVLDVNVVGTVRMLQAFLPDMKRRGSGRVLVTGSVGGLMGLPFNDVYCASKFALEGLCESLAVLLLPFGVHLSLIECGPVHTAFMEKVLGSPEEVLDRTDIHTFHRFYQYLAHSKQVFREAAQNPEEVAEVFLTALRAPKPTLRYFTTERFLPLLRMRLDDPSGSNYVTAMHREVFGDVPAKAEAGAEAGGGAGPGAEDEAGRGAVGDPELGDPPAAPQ

Homo sapiens = species: Homo sapiens; test: Selectivity factor, ratio of IC50 for human placenta 17beta-HSD1 cytosolic fraction to IC50 for human placenta 17beta-HSD2 microsomal fraction
Procedure, shortened: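 Selectivity factor is IC50(17β-HSD1, placental cytosolic, E1/NADH assay) divided by IC50(17β-HSD2, placental microsomal, E2/NAD⁺ assay). Both come from radiolabeled-substrate conversion assays at 37 °C with 500 nM substrate.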

[3] = biological target: T3, 17-beta-hydroxysteroid dehydrogenase type 2 (Homo sapiens) (UniProt P37059); test: Inhibition of human placenta 17beta-HSD2 microsomal fraction using unlabeled, [2,4,6,7-3H]-estradiol as substrate at 1 uM after 20 mins by HPLC analysis in presence of NAD+ relative to control
T3 sequence (whole entry): T1 sequence (P37059 whole entry)
Procedure, shortened: (§1)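 17β-HSD2 came from the human placental microsomal pellet after fractional centrifugation at 1000, 10,000 and 150,000 g. It was incubated at 37 °C with NAD⁺ and inhibitor in 50 mM phosphate buffer with 20% glycerol, 1 mM EDTA and 1% DMSO final. Unlabeled plus [³H]-E2 (500 nM final) was added, and the reaction was stopped with HgCl₂ after 20 min. After ether extraction, radio-flow detection gave % conversion = E1/(E1+E2). At least three independent experiments were run.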

[4] = biological target: T4, 17-beta-hydroxysteroid dehydrogenase type 1 (Homo sapiens) (UniProt P14061); test: Inhibition of human placenta 17beta-HSD1 cytosolic fraction using unlabeled, [2,4,6,7-3H]-estrone as substrate at 1 uM after 10 mins by HPLC analysis in presence of NADH relative to control
T4 sequence (whole entry): T2 sequence (P14061 whole entry)

[5] = Partition coefficient, log P of the compound; format: physicochemical; conditions: octanol/water
Procedure, shortened: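 Experimental log P was measured on a SiriusT3 instrument. Calculated log P came from the GALAS method, which predicts from structurally similar molecules with known experimental data.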

[6] = biological target: T1, 17-beta-hydroxysteroid dehydrogenase type 2; test: Inhibition of human placenta 17beta-HSD2 microsomal fraction using unlabeled, [2,4,6,7-3H]-estradiol as substrate after 20 mins by HPLC analysis in presence of NAD+; procedure, shortened: as §1

| SMILES | IC50 [1] [nM] | IC50 [2] [nM] | Ratio IC50 (Homo sapiens) | inhibition [3] [%] | inhibition [4] [%] | logP [5] | IC50 [6] [nM] |
| --- | --- | --- | --- | --- | --- | --- | --- |
| CN1C(=O)C[C@@H](c2ccccc2F)[C@@H]1[C@@H](O)c1cccc(-c2ccccc2)c1 | 420 | – | – | – | – | – | – |
| COc1cccc(-c2cccc(C(=O)N(C)c3cccc(OC)c3)c2)c1 | – | > 60000 | > 115 | – | – | – | – |
| CN(c1ccc(-c2cccc(O)c2)cc1)S(=O)(=O)c1cccc(O)c1 | – | 3280 | 6 | 66 | 22 | 3.72 | 511 |
| CN1C(=O)C[C@@H](c2ccccc2F)[C@@H]1[C@@H](O)c1ccc(-c2ccccc2)cc1 | 1020 | – | – | – | – | – | – |
| COc1ccc(-c2cccc(C(=O)N(C)Cc3cccc(OC)c3)c2)cc1 | – | – | – | – | 3 | – | – |

Further lines, results first:

| IC50 [1] [nM] | IC50 [2] [nM] | Ratio IC50 (Homo sapiens) | inhibition [3] [%] | inhibition [4] [%] | logP [5] | IC50 [6] [nM] | SMILES |
| --- | --- | --- | --- | --- | --- | --- | --- |
| – | 1310 | 2 | 68 | 42 | 4.34 | 540 | CN(c1cccc(O)c1)S(=O)(=O)c1cccc(-c2cccc(O)c2)c1 |
| – | 427 | 3 | 88 | 68 | 4.08 | 159 | CN(c1cccc(-c2cccc(O)c2)c1)S(=O)(=O)c1cccc(O)c1 |
